Results reported in ChEMBL document CHEMBL4334499, “SAR Exploration of Tight-Binding Inhibitors of Influenza Virus PA Endonuclease” (J Med Chem, 2019).
Active and inactive are the calls of the source. No cut-off for these calls is given here.

How the values were obtained:
[1] = target: Methionine aminopeptidase 2 (Homo sapiens) (UniProt P50579); assay: Inhibition of recombinant human MetAP2 at 200 uM using Met-AMC as fluorogenic substrate by fluorescence assay
[2] = target: Polymerase acidic protein (Influenza A virus (A/Puerto Rico/8/1934(H1N1)), UniProt P03433); assay: Inhibition of Influenza A virus RNA-dependent RNA polymerase PA N-terminal endonuclease using [6-FAM]AATCGCAGGCAGCACTC[TAM] substrate and measured over 45 mins by fluorescence based assay
[3] = target: T1, Arginase-1 (Homo sapiens) (UniProt P05089); assay: Inhibition of human Arg1 at 200 uM using thio-arginine substrate incubated for 30 mins by Ellman's reagent based assay
T1 sequence (whole entry): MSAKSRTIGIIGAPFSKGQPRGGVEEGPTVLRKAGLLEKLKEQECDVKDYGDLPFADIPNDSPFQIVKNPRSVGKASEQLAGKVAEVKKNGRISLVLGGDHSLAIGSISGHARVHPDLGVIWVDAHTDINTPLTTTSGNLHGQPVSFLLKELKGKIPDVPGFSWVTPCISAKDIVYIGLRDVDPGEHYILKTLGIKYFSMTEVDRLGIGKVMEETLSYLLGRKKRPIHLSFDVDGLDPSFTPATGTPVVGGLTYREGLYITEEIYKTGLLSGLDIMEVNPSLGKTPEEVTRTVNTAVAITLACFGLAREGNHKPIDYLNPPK

[4] = target: Carbonic anhydrase 2 (Homo sapiens) (UniProt P00918); assay: Inhibition of recombinant human CA2 expressed in Escherichia coli BL21 at 200 uM incubated for 15 mins using p-Nitrophenyl acetate substrate
[5] = target: Macrophage metalloelastase (Homo sapiens) (UniProt P39900); assay: Inhibition of human recombinant MMP12 at 200 uM incubated for 15 mins using OmniMMP fluorogenic substrate by fluorescence based assay
[6] = (§1) Antiviral activity against Influenza A virus (A/California/04/2009(H1N1)) ATCC VR-1737 infected in MDCK cells assessed as reduction in virus-induced cytopathic effect incubated for 48 hrs by Cell-titer-Glo luminescence assay; format: functional, cell-based; conditions: ATCC VR-1737, MDCK
In short: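 MDCK cells at 80% confluence were exposed to virus plus a range of inhibitor concentrations for 48 h at 37 °C, 5% CO2. CPE and cell viability were then read by CellTiter-Glo luminescence.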

[7] = Cytotoxicity in MDCK cells assessed as reduction in cell viability incubated for 12 hrs by MTT assay; format: cell-based, Canis lupus familiaris; conditions: dog
[8] = Cytotoxicity in mouse NIH/3T3 cells assessed as reduction in cell viability incubated for 12 hrs by MTT assay; format: cell-based, NIH3T3
[9] = as §1, with “Selectivity index, ratio of CC50 for cytotoxicity in MDCK cells assessed as reduction in cell viability incubated for 12 hrs by MTT assay to EC50 for antiviral” for “Antiviral”; format: toxicity, cell-based; conditions: dog, read-out: Ratio CC50/EC50
[10] = as §1, with “Selectivity index, ratio of CC50 for cytotoxicity in mouse NIH/3T3 cells assessed as reduction in cell viability incubated for 12 hrs by MTT assay to EC50 for antiviral” for “Antiviral”; format: toxicity, cell-based; conditions: read-out: Ratio CC50/EC50
[11] = target: Polymerase acidic protein (Influenza A virus (A/Puerto Rico/8/1934(H1N1))) (UniProt P03433)

Methionine aminopeptidase 2 (Homo sapiens), sequence (P50579 2-478 limits assumed): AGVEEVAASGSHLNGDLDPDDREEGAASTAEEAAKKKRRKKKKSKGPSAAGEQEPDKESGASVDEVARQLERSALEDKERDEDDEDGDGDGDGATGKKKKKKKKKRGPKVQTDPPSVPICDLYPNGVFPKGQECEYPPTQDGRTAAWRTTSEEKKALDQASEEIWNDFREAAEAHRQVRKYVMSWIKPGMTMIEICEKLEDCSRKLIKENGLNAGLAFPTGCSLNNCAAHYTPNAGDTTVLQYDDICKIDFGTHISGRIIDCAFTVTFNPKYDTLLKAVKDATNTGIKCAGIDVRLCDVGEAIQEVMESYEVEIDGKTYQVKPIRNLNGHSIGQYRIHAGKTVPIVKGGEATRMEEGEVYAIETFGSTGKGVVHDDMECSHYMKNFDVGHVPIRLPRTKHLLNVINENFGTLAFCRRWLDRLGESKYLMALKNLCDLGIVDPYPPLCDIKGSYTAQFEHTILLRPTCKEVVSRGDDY
Macrophage metalloelastase (Homo sapiens), sequence (P39900 106-470 limits assumed): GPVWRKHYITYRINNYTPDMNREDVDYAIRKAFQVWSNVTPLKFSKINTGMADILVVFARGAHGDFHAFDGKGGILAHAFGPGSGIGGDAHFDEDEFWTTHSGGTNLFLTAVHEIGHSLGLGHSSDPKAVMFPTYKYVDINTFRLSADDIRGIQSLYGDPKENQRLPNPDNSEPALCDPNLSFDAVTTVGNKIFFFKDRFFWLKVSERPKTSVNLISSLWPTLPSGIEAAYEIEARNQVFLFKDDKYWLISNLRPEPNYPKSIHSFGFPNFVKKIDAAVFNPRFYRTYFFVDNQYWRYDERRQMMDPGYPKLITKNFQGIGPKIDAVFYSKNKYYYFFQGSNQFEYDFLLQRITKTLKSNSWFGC

Row | Compound | IC50 ([2]; read-out: IC50) | IC50 ([2]; read-out: pIC50 (converted)) | ΔTm [11] | other results
1 | O=C(O)c1[nH]c(-c2ccc(-c3nnn[nH]3)cc2C(F)(F)F)cc(=O)c1O | 47 nM | 0.0501 nM | 17.8 °C | inhibition [1]: inactive; inhibition [3]: inactive; inhibition [4]: inactive; inhibition [5]: inactive; EC50 [6]: 11500 nM; CC50 at 12 h [7]: > 800000 nM; CC50 at 12 h [8]: > 800000 nM; selectivity ratio at 12 h [9]: 35 to 75; selectivity ratio at 12 h [10]: 35 to 75
2 | Cc1cc(C(=O)O)ccc1-c1cc(=O)c(O)c(C(=O)O)[nH]1 | 230 nM | 0.251 nM | 15.3 °C | 
3 | O=C(O)c1[nH]c(-c2ccc(Oc3ccccc3)cc2)cc(=O)c1O | 25 nM |  | 8.1 °C | 
4 | O=C(O)/C(O)=C/C(=O)C1(Cc2ccc(Cl)cc2)CCN(Cc2ccccc2)CC1 |  |  |  | EC50 [6]: 7400 nM; CC50 at 12 h [7]: > 800000 nM; CC50 at 12 h [8]: > 800000 nM; selectivity ratio at 12 h [9]: 35 to 75; selectivity ratio at 12 h [10]: 35 to 75
5 | O=C1c2c(O)c(=O)ccn2N([C@@H]2c3ccccc3SCc3c2ccc(F)c3F)[C@@H]2COCCN12 [BALOXAVIR] |  |  |  | EC50 [6]: 2200 nM; CC50 at 12 h [7]: 20000 nM; CC50 at 12 h [8]: > 800000 nM
6 | O=C(O)c1[nH]c(-c2cccc(-c3nnn[nH]3)c2)cc(=O)c1O | < 2 nM | < 2 nM | 12.9 °C | 
7 | CC(C)c1cccc(-c2cc(=O)c(O)c(C(=O)O)[nH]2)c1 | 6.3 nM |  | 10.1 °C | 
8 | O=C(O)c1[nH]c(-c2cccc(Oc3ccccc3)c2)cc(=O)c1O | 14 nM |  | 9 °C | 
9 | Cc1cc(-c2nnn[nH]2)ccc1-c1cc(=O)c(O)c(C(=O)O)[nH]1 | 110 nM | 0.1 nM | 16.5 °C | inhibition [1]: 44%; inhibition [3]: inactive; inhibition [4]: inactive; inhibition [5]: inactive; EC50 [6]: 21300 nM; CC50 at 12 h [7]: > 800000 nM; CC50 at 12 h [8]: > 800000 nM; selectivity ratio at 12 h [9]: 35 to 75; selectivity ratio at 12 h [10]: 35 to 75
10 | Cc1cccc(-c2cc(=O)c(O)c(C(=O)O)[nH]2)c1 | 4.8 nM |  | 10.7 °C | 
11 | CC(C)c1ccccc1-c1cc(=O)c(O)c(C(=O)O)[nH]1 | 3.2 nM |  | 11.6 °C | 
12 | CSc1ccccc1-c1cc(=O)c(O)c(C(=O)O)[nH]1 | 3.2 nM |  | 11.8 °C | 
13 | Cc1ccccc1-c1cc(=O)c(O)c(C(=O)O)[nH]1 |  |  | 13.2 °C | 
14 | O=C(O)c1cccc(-c2cc(=O)c(O)c(C(=O)O)[nH]2)c1 | 2.3 nM |  | 11.7 °C | 
15 | O=C(O)c1[nH]c(-c2ccccc2)cc(=O)c1O | 5.6 nM |  | 8.5 °C | 
16 | O=C(O)c1ccc(-c2cc(=O)c(O)c(C(=O)O)[nH]2)cc1 | < 2 nM | < 2 nM | 11.9 °C | 
17 | O=C(O)c1[nH]c(-c2ccc(-c3nnn[nH]3)cc2)cc(=O)c1O | < 2 nM | < 2 nM | 14.1 °C | EC50 [6]: 7700 nM; CC50 at 12 h [7]: > 800000 nM; CC50 at 12 h [8]: > 800000 nM; selectivity ratio at 12 h [9]: > 100; selectivity ratio at 12 h [10]: > 100
18 | Cc1cc(=O)c(O)c(C(=O)O)[nH]1 |  |  | 11.1 °C | 
19 | COc1ccccc1-c1cc(=O)c(O)c(C(=O)O)[nH]1 | 2.3 nM |  | 11.9 °C | 
20 | CCc1ccccc1-c1cc(=O)c(O)c(C(=O)O)[nH]1 | < 2 nM | < 2 nM | 13.1 °C | 
21 | O=C(O)c1[nH]c(-c2ccccc2Oc2ccccc2)cc(=O)c1O | 6 nM |  | 10.4 °C | 
22 | O=C(O)c1[nH]c(-c2ccccc2C(F)(F)F)cc(=O)c1O | < 2 nM | < 2 nM | 13.3 °C | EC50 [6]: 10400 nM; CC50 at 12 h [7]: > 800000 nM; CC50 at 12 h [8]: > 800000 nM; selectivity ratio at 12 h [9]: 35 to 75; selectivity ratio at 12 h [10]: 35 to 75
23 | Cc1ccc(-c2cc(=O)c(O)c(C(=O)O)[nH]2)cc1 | 7.2 nM |  | 10.3 °C | 
24 | Cc1cc(-c2noc(=O)[nH]2)ccc1-c1cc(=O)c(O)c(C(=O)O)[nH]1 | 120 nM | 0.126 nM | 16.3 °C | inhibition [1]: inactive; inhibition [3]: inactive; inhibition [4]: inactive; inhibition [5]: inactive
